For assay [1], the system named is Candida albicans. The assay is described as follows: Antifungal activity against Candida albicans SC5314 planktonic polymicrobial biofilms grown in presence of Staphylococcus aureus ATCC 29523 assessed as […] viability after 24 hrs in presence 50% bovine serum by CFU assay. The class given is functional, organism-based. The method in brief: (§1)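 C. albicans SC5314 at 10⁶ CFU/ml, alone or with S. aureus (10⁷ CFU/ml) for the mixed biofilm, was seeded in 50% bovine serum in tissue-culture-treated 96-well plates, 37°C, 24 h. Biofilms were PBS-washed thrice and exposed to serial antifungal concentrations diluted in 50% BS from DMSO stocks for 24 h. CFU were counted on ampicillin/erythromycin SDA after sonication. Duplicates, two experiments averaged.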

For assay [2], the system named is Candida albicans. Briefly: Antifungal activity against Candida albicans SC5314 planktonic monomicrobial biofilms assessed as […] viability after 24 hrs in presence 50% bovine serum by CFU assay. The class given is functional, organism-based. The method in brief: as §1
Assay [3] has as its system Candida albicans. The assay is described as follows: Antifungal activity against Candida albicans SC5314 monomicrobial biofilms assessed as fungal viability after 24 hrs by CFU assay in presence of 50% bovine serum. The class given is functional, organism-based. The gist of the method:
(§2)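 Biofilms were formed in 96-well tissue culture-treated plates in 50% BS with C. albicans (10⁶ CFU/ml) and/or S. aureus (10⁷ CFU/ml) for 24 h at 37°C. They were washed three times in PBS. Vancomycin, Amp B or both were added from DMSO stocks diluted in 50% BS, and biofilms were incubated a further 24 h. Cells were sonicated, tenfold-diluted and counted as CFU on selective agar. Duplicates; averages of two experiments.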

The subject of assay [4] is Staphylococcus aureus. The assay is described as follows: Antibacterial activity against Staphylococcus aureus ATCC 29523 […] polymicrobial biofilms grown in presence of Candida albicans SC5314 assessed as bacterial viability after 24 hrs in presence 50% bovine serum by CFU assay. The class given is functional, organism-based.
Assay [5] concerns Staphylococcus aureus. Briefly: Antibacterial activity against 10^7 CFU/ml Staphylococcus aureus ATCC 29523 polymicrobial biofilms grown in presence of Candida albicans biofilm matrix assessed as reduction in bacterial viability at 1.582 to 1600 ug/mL after 24 hrs in presence 50% bovine serum by CFU assay. The class given is functional, organism-based. The method in brief: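 Matrix came from 24-h C. albicans biofilms in 50% BS. It was scraped, sonicated, centrifuged three times at 12,000 × g and treated with Amp B 20 μg/ml. S. aureus (10⁷ CFU/ml) plus matrix in 50% BS was grown in 96-well plates for 24 h at 37°C, washed, then exposed to vancomycin for 24 h. Washed cells were counted as CFU. Duplicates; two independent experiments.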

The test system of assay [6] is Staphylococcus aureus. The assay is described as follows: Antibacterial activity against 10^7 CFU/ml Staphylococcus aureus ATCC 29523 polymicrobial biofilms grown in presence of Candida albicans SC5314 assessed as bacterial viability at 1600 ug/mL after 24 hrs in presence 50% bovine serum by CFU assay. Type of assay: functional, organism-based. The method in brief:
as §2

In assay [7] the test system is Staphylococcus aureus. Briefly: Antibacterial activity against 10^7 CFU/ml Staphylococcus aureus ATCC 29523 monomicrobial biofilms assessed as bacterial viability after 24 hrs by CFU assay in presence of 50% bovine serum. The class given is functional, organism-based. The gist of the method: as §2
The test system of assay [8] is Staphylococcus aureus. Briefly: Antibacterial activity against 10^7 CFU/ml Staphylococcus aureus ATCC 29523 monomicrobial biofilms assessed as bacterial viability after 24 hrs by CFU assay in presence of 50% heat inactivated bovine serum. The class given is functional, organism-based.
For assay [9], the system named is Candida albicans. The assay is described as follows: Antifungal activity against Candida albicans SC5314 polymicrobial biofilms grown in presence of sStaphylococcus aureus ATCC 29523 assessed as fungal viability after 24 hrs by CFU assay in presence of 50% bovine serum. The class given is functional, organism-based. The gist of the method: as §2
The subject of assay [10] is Staphylococcus aureus. Briefly: Antibacterial activity against 10^7 CFU/ml Staphylococcus aureus ATCC 29523 polymicrobial biofilms grown in presence of Candida albicans SC5314 assessed as bacterial viability after 24 hrs in presence of amphotericin B by CFU assay in presence of 50% bovine serum. The class given is functional, organism-based. The method in brief: as §2

In assay [11] the test system is Staphylococcus aureus. Briefly: Antibacterial activity against 10^7 CFU/ml Staphylococcus aureus ATCC 29523 polymicrobial biofilms grown in presence of Candida albicans SC5314 assessed as log reduction in bacterial viability at 800 ug/mL after 24 hrs in presence of amphotericin B by CFU assay in presence of 50% bovine serum. The class given is functional. The method in brief:
as §2

Assay [12] deals with Staphylococcus aureus. The assay is described as follows: Antibacterial activity against 10^7 CFU/ml Staphylococcus aureus ATCC 29523 monomicrobial biofilms assessed as log reduction in bacterial viability at 800 ug/mL after 24 hrs in presence of amphotericin B by CFU assay in presence of 50% bovine serum. Type of assay: functional. The gist of the method: as §2
The test system of assay [13] is Staphylococcus aureus. The assay is described as follows: Antibacterial activity against 10^7 CFU/ml Staphylococcus aureus ATCC 29523 polymicrobial biofilms grown in presence of 10^6 CFU/mL Candida albicans SC5314 assessed as bacterial viability at 800 ug/mL after 24 hrs by Transwell assay. The class given is functional, organism-based. The method in brief:
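S. aureus (10⁷ CFU/ml) went in the bottom well and C. albicans (10⁶ CFU/ml) on a 0.4-μm PET Transwell insert, 24 h at 37°C. After PBS washing, vancomycin 800 μg/ml (diluted in 50% BS) went to the bottom well and Amp B to the insert, for 24 h at 37°C. CFU were counted in both compartments, with no-insert controls. Duplicates; averages of two experiments.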

Activity calls are given as the source filed them. No cut-off for these calls is given here.

In the case of `C[C@@H]1[C@H](O)[C@@H](C)/C=C/C=C/C=C/C=C/C=C/C=C/C=C/[C@H](O[C@@H]2O[C@H](C)[C@@H](O)[C@H](N)[C@@H]2O)C[C@@H]2O[C@](O)(C[C@@H](O)C[C@@H](O)[C@H](O)CC[C@@H](O)C[C@@H](O)CC(=O)O[C@H]1C)C[C@H](O)[C@H]2C(=O)O`, the “growth inhibition (GI)” value in the assay with Candida albicans [1] and with Candida albicans [2] was “Active” each time. Moreover, the “growth inhibition (GI)” value in the assay on Candida albicans [3] was “inactive”.

On to `CN[C@H](CC(C)C)C(=O)N[C@H]1C(=O)N[C@@H](CC(N)=O)C(=O)N[C@H]2C(=O)N[C@H]3C(=O)N[C@H](C(=O)N[C@H](C(=O)O)c4cc(O)cc(O)c4-c4cc3ccc4O)[C@H](O)c3ccc(c(Cl)c3)Oc3cc2cc(c3O[C@@H]2O[C@H](CO)[C@@H](O)[C@H](O)[C@H]2O[C@H]2C[C@](C)(N)[C@H](O)[C@H](C)O2)Oc2ccc(cc2Cl)[C@H]1O` [VANCOMYCIN], for which the “growth inhibition (GI)” value with Staphylococcus aureus [4], in the assay on Staphylococcus aureus [10] and with Staphylococcus aureus [13] was “Active” each time. The “growth inhibition (GI)” value in the assay on Staphylococcus aureus [5], in the assay with Staphylococcus aureus [6], in the assay with Staphylococcus aureus [8], in the assay with Candida albicans [9] and with Candida albicans [3] was “inactive” throughout. For the same compound, in the assay with Staphylococcus aureus [7], the “growth inhibition (GI)” value is “Dose-dependent effect”. In addition, the FC in the assay on Staphylococcus aureus [11] and with Staphylococcus aureus [12] was 2 each time.

For the origin of these results see ChEMBL document CHEMBL1687742, “Candida albicans and Staphylococcus aureus form polymicrobial biofilms: effects on antimicrobial resistance” (2009).
